From PMC3828798 (Journal of the American Heart Association: Cardiovascular …, 2013)

Target: Recombinant angiotensin converting enzyme 2 (rACE2) (Homo sapiens, UniProt Q9BYF1)
Experiment: ACE2 proteolysis assay of pyr‐1‐apelin‐13 and APLN analogues
Type: in vitro ADME
Conditions: rACE2 in Tris buffer pH 8.0; HPLC coupled with MALDI‐TOF; Figures S8 and S9
In short: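 Quenched with 100 mmol/L EDTA pH 7.0. C18 reverse-phase HPLC, 10–45% acetonitrile/0.1% TFA, detection at 220 nm. Hydrolysis taken from substrate and product peak areas; masses confirmed by MALDI-TOF.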

Chain of Recombinant angiotensin converting enzyme 2 (rACE2) (Q9BYF1 18-805): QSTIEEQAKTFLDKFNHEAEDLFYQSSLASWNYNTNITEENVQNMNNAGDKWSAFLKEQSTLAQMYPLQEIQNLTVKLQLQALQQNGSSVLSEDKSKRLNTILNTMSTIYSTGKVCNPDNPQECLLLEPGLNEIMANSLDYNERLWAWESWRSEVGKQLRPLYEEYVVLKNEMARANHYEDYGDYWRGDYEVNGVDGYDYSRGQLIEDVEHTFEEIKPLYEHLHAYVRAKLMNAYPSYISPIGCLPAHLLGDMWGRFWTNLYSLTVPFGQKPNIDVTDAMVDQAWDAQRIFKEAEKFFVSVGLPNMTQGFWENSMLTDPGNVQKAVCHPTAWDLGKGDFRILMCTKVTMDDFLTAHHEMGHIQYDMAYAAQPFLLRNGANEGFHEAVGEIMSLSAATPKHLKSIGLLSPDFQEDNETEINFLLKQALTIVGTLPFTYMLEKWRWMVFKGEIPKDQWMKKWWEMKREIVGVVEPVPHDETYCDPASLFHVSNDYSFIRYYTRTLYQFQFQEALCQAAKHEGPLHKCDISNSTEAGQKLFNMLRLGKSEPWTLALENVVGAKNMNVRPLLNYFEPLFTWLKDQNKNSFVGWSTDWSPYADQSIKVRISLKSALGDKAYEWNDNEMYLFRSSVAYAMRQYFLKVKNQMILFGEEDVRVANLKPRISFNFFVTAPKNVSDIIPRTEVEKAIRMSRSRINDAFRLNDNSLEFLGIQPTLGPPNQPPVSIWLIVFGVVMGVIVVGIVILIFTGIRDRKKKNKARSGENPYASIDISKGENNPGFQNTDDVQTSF

Substance: pyr‐1‐apelin‐13 (QRPRLSHKGPMPF; Apelin-13 N-terminal pyroglutamate; UniProt Q9ULZ1 65-77, looked up, fragment)
- susceptibility to ACE2‐mediated proteolysis (result in words): efficient ACE2‐mediated cleavage
